Experimental data as given in PubChem BioAssay.
Active and inactive are the calls of the source.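 Rule for the calls, unless noted: active = viability at or below 10% of carrier control in both of two separate runs; inconclusive = viability at or below 10% in only one of the two runs; inactive = the rest.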

What was measured:
[1] = reducers of endogenous Her2 protein level, primary screen, SKBR3 breast tumor cells, AlphaScreen, ATP viability (AID 461;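 active = Her2 level under about 52% in both replicate screens, with viability over 70% of control, limit read from the data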;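 for Her2 level: lower value means less Her2 protein in the cells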;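 for viability: percent of carrier control wells set as 100% viability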); settings: 18-24 h, measured here: SKBR3 viability, ATP luminescence, at 10 µM
[2] = biological target: Receptor tyrosine-protein kinase erbB-2 (Homo sapiens) (UniProt P04626); test: as above; settings: 18-24 h, at 10 µM, stronger effect = lower value
[3] = SK-BR-3 cell growth inhibitors, pilot screen, 24 h, human (AID 572); settings: SK-BR-3 viability, CellTiter-Glo luminescence, at 10 µM, stronger effect = lower value;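 note: compound exposure lasted between 18 and 24 h rather than exactly 24 h; 100% = carrier-treated control wells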
[4] = HUVEC growth inhibition – cell-based, human, primary screen (AID 575;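 active = viability at or below 30% in both replicate assays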;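 note: 100% = median of untreated cell wells with 0.1% DMSO on each plate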); settings: HUVEC proliferation, CellTiter-Glo luminescence, 72 h; at 10 µM; stronger effect = lower value
Summary of the method: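 material = primary HUVEC, no more than 12 passages | input = 1250 cells per well | controls = vehicle and MePR control wells | measured by = CTG luminescence | times = 72 h compound incubation | format = collagen-coated 384-well format | read-out = % viability vs DMSO wells | doses = single 10 µM dose, 0.1% DMSO, from 5x medium stock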

[5] = growth inhibitors of H69AR lung tumor, primary screen, human, duplicate replicates (AID 580;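 active = viability at or under a set limit in both replicates, limit being median viability minus 3 SD, cut at about 48% in these data, passing the limit was not always enough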;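 note: 100% = mean luminescence of untreated wells and 0% = no signal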); settings: H69AR lung tumor cells viability, ATP luminescence, 72 h; at 10 µM; stronger effect = lower value
[6] = reversal of MRP1-mediated doxorubicin resistance, pilot screen, H69AR cells, doxorubicin co-treatment (AID 601;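 active = viability loss from added drug above about 55%, and viability with drug at most 40%, in both replicates, limit read from the data, passing the limit was not always enough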); settings: CellTiter-Glo, 72 h, at 10 µM; for differential viability (reversal): stronger effect = higher value
[7] = 384-well plate pilot, post-Golgi transport modulator project, inhibition of yeast transport mutant growth (AID 636; in the data active = inhibition above about 31%); settings: absorbance 615 nm, about 18 h, stronger effect = higher value
[8] = growth suppression of yeast trafficking mutant, preliminary HTS, modulators of trafficking downstream of Golgi apparatus project, 1536-format plate, OD 615 nm (AID 637; in the data active = inhibition above about 30%); settings: yeast transport mutant growth, absorbance 615 nm, 18 h; stronger effect = higher value
[9] = H69AR cells + 2 uM doxorubicin, measured here: viability with 2 uM doxorubicin, stronger effect = lower value
[10] = H69AR cells, compound alone cytotoxicity

Chain of Receptor tyrosine-protein kinase erbB-2 (Homo sapiens) (P04626 whole entry, looked up): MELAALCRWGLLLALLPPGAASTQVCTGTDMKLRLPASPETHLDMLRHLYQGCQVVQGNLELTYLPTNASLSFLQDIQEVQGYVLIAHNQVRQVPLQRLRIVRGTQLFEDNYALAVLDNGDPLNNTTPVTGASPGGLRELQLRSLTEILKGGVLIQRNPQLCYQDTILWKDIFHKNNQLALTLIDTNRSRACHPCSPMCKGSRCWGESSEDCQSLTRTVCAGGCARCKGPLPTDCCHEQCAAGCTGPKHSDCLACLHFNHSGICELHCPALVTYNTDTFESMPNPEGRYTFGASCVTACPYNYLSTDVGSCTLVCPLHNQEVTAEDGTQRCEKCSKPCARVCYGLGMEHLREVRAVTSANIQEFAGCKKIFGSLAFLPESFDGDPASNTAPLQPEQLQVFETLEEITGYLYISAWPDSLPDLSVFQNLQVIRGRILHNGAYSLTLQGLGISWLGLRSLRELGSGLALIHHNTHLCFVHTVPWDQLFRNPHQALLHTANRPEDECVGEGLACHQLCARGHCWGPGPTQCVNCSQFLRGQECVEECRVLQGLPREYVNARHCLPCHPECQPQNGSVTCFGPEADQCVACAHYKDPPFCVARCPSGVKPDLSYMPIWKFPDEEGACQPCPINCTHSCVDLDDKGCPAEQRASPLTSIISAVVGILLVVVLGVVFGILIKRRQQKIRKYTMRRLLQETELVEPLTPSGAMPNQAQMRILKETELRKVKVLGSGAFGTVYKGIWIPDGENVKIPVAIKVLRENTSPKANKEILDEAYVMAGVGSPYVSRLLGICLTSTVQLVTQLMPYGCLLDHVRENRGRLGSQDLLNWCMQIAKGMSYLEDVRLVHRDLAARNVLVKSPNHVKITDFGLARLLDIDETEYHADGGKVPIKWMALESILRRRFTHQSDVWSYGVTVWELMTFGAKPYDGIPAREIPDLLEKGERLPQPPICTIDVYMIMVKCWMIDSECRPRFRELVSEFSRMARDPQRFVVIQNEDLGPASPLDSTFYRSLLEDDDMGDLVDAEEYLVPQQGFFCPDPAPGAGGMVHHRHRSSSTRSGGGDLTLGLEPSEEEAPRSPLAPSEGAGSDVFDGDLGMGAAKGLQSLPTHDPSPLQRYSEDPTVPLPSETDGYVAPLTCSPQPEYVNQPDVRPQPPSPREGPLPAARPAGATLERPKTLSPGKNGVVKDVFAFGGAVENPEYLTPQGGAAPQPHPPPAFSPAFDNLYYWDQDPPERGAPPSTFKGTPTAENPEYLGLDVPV

Structure (SMILES)	viability [1] [%]	Her2 level [2]	viability [3]	viability [4]	viability [5]	differential viability (reversal) ([6]; H69AR cells + 2 uM doxorubicin)	viability [6, 9] [%]	viability [6, 10] [%]	inhibition [7]	inhibition [8]
CC1c2nc3ccccc3n2C(CC(=O)NCc2ccccn2)C(=O)N1Cc1ccccc1 (stereo not given)	110	72% (inactive)	110% (inactive)	96.3% (inactive)	92.8% (inactive)	7.24% (inactive)	85.5	92.8	-1.58% (inactive)	1.59% (inactive)
CC1(C)NC(=O)N(CC(O)COc2ccc(-c3ccccc3)cc2)C1=O (stereo not given)	101	102% (inactive)	101% (inactive)	74.3% (inactive)	96.7% (inactive)	3.21% (inactive)	93.5	96.7	-2.24% (inactive)	-4.83% (inactive)
CCCCCC1CC(CC#CCN2CCOCC2)C(=O)O1 (stereo not given)	86	102% (inactive)	86% (inactive)	83.4% (inactive)	93.8% (inactive)	1.16% (inactive)	92.6	93.8	-7.4% (inactive)	-7.78% (inactive)
COc1ccc(CC(=O)OCn2nnc3ccccc3c2=O)cc1	101	86% (inactive)	101% (inactive)	90.5% (inactive)	98% (inactive)	-3.25% (inactive)	101	98	-5.6% (inactive)	-5.56% (inactive)
O=C(NCc1ccco1)c1c2c(nc3ccccc13)CCC2	108	80% (inactive)	108% (inactive)	82.4% (inactive)	80.7% (inactive)	3.16% (inactive)	77.5	80.7	-6.4% (inactive)	3.23% (inactive)
CCOC(=O)COc1ccc(S(=O)(=O)N2CCc3ccccc3C2)cc1	111	102% (inactive)	111% (inactive)	9.96% (active)	96.7% (inactive)	13.7% (inactive)	83	96.7	-1.97% (inactive)	0.65% (inactive)
COCc1nnc(NC(=O)c2ccc(NC(C)=O)cc2)s1	100	102% (inactive)	100% (inactive)	86.4% (inactive)	105% (inactive)	14.8% (inactive)	90.2	105	0.13% (inactive)	-9.19% (inactive)
Cc1cc(C)n2nc(SCC(=O)N(C)c3ccccc3)nc2n1	89.5	87% (inactive)	89.5% (inactive)	94.8% (inactive)	104% (inactive)	1.41% (inactive)	102	104	-7.57% (inactive)	6.39% (inactive)
Cn1c(=O)cc(OCC(=O)NCCCN2CCN(Cc3ccccc3)CC2)c2ccccc21	90.5	104% (inactive)	90.5% (inactive)	81.3% (inactive)	103% (inactive)	17.9% (inactive)	84.8	103	-0.93% (inactive)	-7.87% (inactive)
CN(CC(=O)Nc1sccc1C#N)C1CCCCC1	106	104% (inactive)	106% (inactive)	89.8% (inactive)	93.2% (inactive)	5.53% (inactive)	87.7	93.2	-6.67% (inactive)	-4.44% (inactive)
Cc1ccccc1-c1nc2ccccc2c(=O)n1C1CCS(=O)(=O)C1 (stereo not given)	96.5	91.5% (inactive)	96.5% (inactive)	108% (inactive)	90.3% (inactive)	-9.98% (inactive)	100	90.3	0.26% (inactive)	0.97% (inactive)
CN(C)Cc1cn(CCC(=O)O)c2ccccc12	96	106% (inactive)	96% (inactive)	88.5% (inactive)	101% (inactive)	2.96% (inactive)	98.2	101	-1.22% (inactive)	-1.8% (inactive)
COc1ccc(Cn2c(=O)[nH]c3cc(C(=O)NCCCN4CCCC4)ccc3c2=O)cc1	106	94% (inactive)	106% (inactive)	103% (inactive)	92.3% (inactive)	6.71% (inactive)	85.6	92.3	-7.03% (inactive)	4.33% (inactive)
O=C(CS(=O)(=O)c1cn(Cc2ccc(Cl)cc2)c2ccccc12)N1CCOCC1	84	92.5% (inactive)	84% (inactive)	105% (inactive)	97% (inactive)	8.43% (inactive)	88.6	97	-1.87% (inactive)	-2.62% (inactive)
